# High-throughput results as filed in PubChem BioAssay.
# OX1R antag-1 = OX1R (human) antagonism; OX1R-expressing cells, FRET antagonist read-out; 1.8% of 330,000 active; AID 485270; inhibition, % at 6.6 µM; O43613; in the data active = inhibition mostly above about 38%, no sharp cut-off; inactive = mostly below about 40%
# TAAR1 antag = human TAAR1 antagonism. 1.5% of 360,000 active. CHO RD-HGA16 TAAR1, Fluo-8 calcium fluorescence, antagonist. inhibition, % at 3 µM. AID 624466. Q96RJ0;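 active = inhibition above a per-plate cutoff, the mean inhibition of test compounds on that plate plus 3 SD, cut at about 49% in these data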
# Target sequence (Q96RJ0 whole entry, looked up): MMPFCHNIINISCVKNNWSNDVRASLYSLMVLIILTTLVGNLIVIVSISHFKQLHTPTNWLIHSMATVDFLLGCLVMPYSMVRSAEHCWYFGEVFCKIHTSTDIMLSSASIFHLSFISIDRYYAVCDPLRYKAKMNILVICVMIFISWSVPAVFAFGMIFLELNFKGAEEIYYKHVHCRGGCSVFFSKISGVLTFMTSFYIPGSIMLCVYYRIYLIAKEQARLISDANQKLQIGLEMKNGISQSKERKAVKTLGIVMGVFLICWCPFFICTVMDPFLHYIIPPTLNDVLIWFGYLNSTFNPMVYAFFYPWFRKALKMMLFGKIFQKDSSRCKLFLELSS
#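 Material: CHO RD-HGA16 cells bearing hTAAR1; compound dosing: one-point dosing, 3 µM nominal final; schedule: dye loading 75 min at 37 °C, then 30 min room temperature; measured by: calcium fluorescence with Fluo-8; control set: vehicle and agonist controls; replication: n of 1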
# GPR7 antag = antagonists of human GPR7 (neuropeptides B/W receptor 1). P48145. GPR7-expressing cells, fluorescence antagonist assay. inhibition, % at 4.4 µM. 1.1% of 290,000 active. AID 1861; in the data active = inhibition above about 16%, passing the limit was not always enough;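 also: cells stimulated with the agonist NPW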
# OX1R antag-2 = antagonists of human orexin 1 receptor; O43613; CHO/OX1R cells, Fluo-8 calcium fluorescence, orexin A; inhibition, % at 5 µM; 0.43% of 330,000 active;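 active = inhibition above its plate's threshold, mean inhibition of all tested compounds on the plate plus 3 SD, cut at about 37% in these data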
# CHO parental Ca = counter-screen: ATP calcium response change in parental CHO cells; parental CHO-K1, ATP-induced calcium, Fluo-8 fluorescence; inhibition, % at 5.6 µM; 0.63% of 330,000 active;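 active = inhibition above that plate's mean sample inhibition plus 3 SD, cut at about 26% in these data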
#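 Material: parental CHO cells / Compound: single nominal dose of 5.6 µM per compound / Signal: Fluo-8 fluorescence / Replicates: singlicate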
# TAAR1 agonist = agonists of human TAAR1. activation, % at 3 µM. Q96RJ0. 0.99% of 360,000 active. CHO RD-HGA16 TAAR1, Fluo-8 calcium fluorescence; vehicle wells 0%, saturating PEA agonist 100%. AID 624467;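 active = activation above the mean activation of all test compounds in the run plus 3 SD, cut at about 38% in these data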
#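 Repeats: no replicates (n 1) | Material: CHO-derived RD-HGA16 cells with stable Gα16 and human TAAR1 | Technique: Kinetic Fluo-8 calcium fluorescence | Schedule: 17-24 h seeding, 75 min 37 °C dye, 30 min RT | Evaluation: % activation from peak over basal fluorescence ratio, DMSO-to-PEA scaled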
# A number is an active result; – = inactive; · = no result shown. A selection: hits, their analogues and other compounds. The true share with any hit is near 4.6%.
SMILES,OX1R antag-1,TAAR1 antag,GPR7 antag,OX1R antag-2,CHO parental Ca,TAAR1 agonist
COc1ccc(/C=C2\Oc3cc(OCC(=O)N4CCC[C@H]4C(=O)O)ccc3C2=O)cc1OC,51,·,–,–,–,·
Cc1cc(C(=O)NC2CCCc3c2cnn3-c2cccc(C)c2C)no1 (stereo unspecified),–,–,–,–,–,–
CC1C(=O)N(Cc2ccccc2F)c2ccccc2N1C(=O)c1c(F)cccc1F (stereo unspecified),–,52,–,–,62,–
O=C(Nc1nnc(-c2cccs2)o1)c1cc(-c2ccccc2)nc2ccccc12,46.2,–,–,–,–,–
COc1ccc(N(CC(=O)NCc2ccccc2C)S(=O)(=O)c2ccccc2[N+](=O)[O-])c(OC)c1,63.9,–,–,–,–,–
O=[N+]([O-])c1sccc1CS(=O)(=O)c1ccccc1,51,–,–,–,–,–
Cc1ccc2c(c1)N(CCC(=O)NCC1COc3ccccc3O1)C(=O)CO2 (stereo unspecified),–,–,–,–,–,–
O=C(CSc1nnc(Cc2ccccc2)n1-c1ccccc1)NNC(=O)Cc1ccccc1,57,–,–,–,–,–
O=C1CC(C(=O)Nc2ccccc2)N=C(N2CCOCC2)N1 (stereo unspecified),–,–,–,–,–,–
CCCCCCCCCCCCOC(=O)C[N+](C)(C)C,–,49,–,–,–,38
COc1ccc(NC(=O)COC(=O)CCc2ccc(S(=O)(=O)N3CCOCC3)cc2)cc1OC,–,–,·,–,–,–
CC1CCC(NC(=O)CCCCn2c(=O)[nH]c3ccsc3c2=O)CC1 (stereo unspecified),–,–,–,–,–,–
CCOc1ccc(NC(=O)CN(C)C(=O)c2cn(-c3ccc(C)cc3)nc2-c2cccc(OC)c2)cc1OCC,·,64.4,·,·,·,–
COc1ccc(NC(=O)Nc2cc(C)cc(C)c2)cn1,–,–,–,–,–,–
CC(C)(C)[C@@H]1COC(=O)[C@H](Cc2ccc(F)cc2)CC/C=C\C[C@H](CC(=O)N(CCO)Cc2ccccc2)C(=O)N1,–,56,·,–,–,–
O=C(NCCN1C(=O)S/C(=C\c2ccc(Cl)c(Cl)c2)C1=O)c1cnccn1,–,–,–,–,–,–
CCC1Oc2ccc(C)cc2N(CC(=O)NCCc2ccc(OC)c(OC)c2)C1=O (stereo unspecified),62,–,–,–,–,–
O=C(Cc1ccc([N+](=O)[O-])cc1)Oc1ccccc1,·,–,·,·,·,–
CCc1cc(OCCCCNCc2ccccc2)ccc1Cl,–,–,–,–,–,42
Cc1nn(C)cc1CNC(=O)c1cnn2c(C(F)F)cc(C3CC3)nc12,–,–,–,–,–,–
CCn1cc(C(=O)NC2CCCc3c2cnn3-c2cccc(C)c2C)cn1 (stereo unspecified),–,–,–,–,53.5,–
COc1ccc(NC(=S)N(CCN2CCOCC2)Cc2cc3cc4c(cc3[nH]c2=O)OCO4)cc1,–,–,–,–,–,–
Cc1cccc(Nc2ncnc3nc[nH]c23)c1,–,–,19,–,–,–
CCN(CC)c1ccc(/C=N/NC(=O)c2cccc(S(=O)(=O)Nc3ccccc3OC)c2)c(O)c1,79,–,–,–,–,–
COc1cccc(NC(=O)CSc2nc3ccccc3n2C)c1,57.4,–,–,–,–,–
SMILES,OX1R antag-1,TAAR1 antag,GPR7 antag,OX1R antag-2,CHO parental Ca,TAAR1 agonist
CNC(=O)CC1C(=O)N(Cc2ccccc2)C(=S)N1NC(=O)c1cccc(F)c1 (stereo unspecified),–,–,–,–,–,–
CC(C)(C)[C@H]1COC(=O)[C@H](NC(=O)OCC2c3ccccc3-c3ccccc32)C/C=C\C[C@@H](CC(=O)N(CCO)Cc2ccccc2)C(=O)N1,–,51,·,–,–,–
COc1ccc(C(=O)CSc2ccc(-c3ccccc3)nn2)cc1,69,–,–,–,–,–
COCCNc1nc(-c2ccccc2)nc2ccccc12,46.5,–,–,–,–,–
O=C(O)c1ccc(CSc2nc3c(c(=O)[nH]2)CCC3)cc1,·,–,·,·,·,–
CCS(=O)(=O)N1CCC(C(=O)Nc2cc([N+](=O)[O-])ccc2C)CC1,–,–,–,–,–,–
O=C(/C=C/Nc1ccccc1)c1ccc(Oc2ncccn2)cc1,–,–,–,–,–,43
Cc1cc(C)n(C(=O)COc2c(C)cccc2C)n1,–,–,–,–,–,–
COCCNC(=O)c1cc(-c2ccccc2)nn1CC1CC(c2cccnc2)=NO1 (stereo unspecified),–,–,·,–,–,–
